{
  "source": "ChEMBL document CHEMBL3351571",
  "about": "“Peptidomimetics of Arg-Phe-NH2 as small molecule agonists of Mas-related gene C (MrgC) receptors” (Bioorg Med Chem, 2014)",
  "type_in_all_cases": "cell-based",
  "key": {"[1]": {"molecular_target": "T1, Mas-related G-protein coupled receptor member X1 (Homo sapiens, UniProt Q96LB2)", "T1 sequence (Q96LB2 whole entry)": "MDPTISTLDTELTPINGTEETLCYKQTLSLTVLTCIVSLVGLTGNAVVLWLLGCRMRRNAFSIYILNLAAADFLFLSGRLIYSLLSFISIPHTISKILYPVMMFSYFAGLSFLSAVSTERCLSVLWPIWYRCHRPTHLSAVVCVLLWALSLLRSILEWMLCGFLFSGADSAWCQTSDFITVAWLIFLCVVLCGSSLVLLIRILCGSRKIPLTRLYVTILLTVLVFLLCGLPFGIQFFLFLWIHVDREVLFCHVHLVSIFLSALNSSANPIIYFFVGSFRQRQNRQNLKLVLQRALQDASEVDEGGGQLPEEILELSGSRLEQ", "assay": "Agonist activity at human MrgX1 transfected in HEK293 cells by FLIPR assay", "method_in_brief": "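Human MrgX1 stably expressed in HEK293 cells, plated at 25,000 cells/well 2 days before imaging. Cells loaded with 2 μM Fluo 4AM plus 1% Trypan Red in HBSS for 50 min at 37°C, then equilibrated 10 min at room temperature. Serial dilutions in HBSS added alongside BAM 8-22 (positive) and HBSS (negative) controls.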"}, "[2]": {"molecular_target": "T2, Mas-related G-protein coupled receptor member X1 (Rattus norvegicus, UniProt Q8R4G1)", "T2 sequence (Q8R4G1 whole entry)": "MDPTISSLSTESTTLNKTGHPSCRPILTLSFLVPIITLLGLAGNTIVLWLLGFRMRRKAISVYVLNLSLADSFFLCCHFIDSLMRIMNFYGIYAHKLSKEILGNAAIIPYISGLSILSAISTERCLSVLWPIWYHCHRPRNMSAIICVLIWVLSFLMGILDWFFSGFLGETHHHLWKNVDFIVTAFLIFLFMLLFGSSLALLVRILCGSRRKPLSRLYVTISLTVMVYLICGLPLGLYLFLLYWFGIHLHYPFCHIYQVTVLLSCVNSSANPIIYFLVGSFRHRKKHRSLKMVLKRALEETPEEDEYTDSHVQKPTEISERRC", "assay": "Agonist activity at rat MrgX1 transfected in HEK293 cells by FLIPR assay", "method_in_brief": "(§1)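 Rodent Mrg receptors were transiently transfected into HEK293 or KNRK cells, which were plated at 25,000 cells/well and imaged 2 days later. Cells were loaded with 2 μM Fluo 4AM and 1% Trypan Red in HBSS for 50 min at 37°C, then held 10 min at room temperature.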"}, "[3]": {"molecular_target": "T3, Mas-related G-protein coupled receptor member X1 (Mus musculus, UniProt Q8CIP3)", "T3 sequence (Q8CIP3 whole entry)": "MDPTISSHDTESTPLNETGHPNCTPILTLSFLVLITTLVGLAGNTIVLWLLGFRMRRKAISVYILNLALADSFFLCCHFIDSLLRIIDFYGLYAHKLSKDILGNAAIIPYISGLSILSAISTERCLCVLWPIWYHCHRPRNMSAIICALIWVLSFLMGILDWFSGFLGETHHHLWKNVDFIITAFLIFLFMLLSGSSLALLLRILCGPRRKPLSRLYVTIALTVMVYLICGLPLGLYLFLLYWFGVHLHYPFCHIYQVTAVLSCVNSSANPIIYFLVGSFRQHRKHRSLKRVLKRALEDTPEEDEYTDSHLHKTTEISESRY", "assay": "Agonist activity at mouse MrgC11 transfected in HEK293 cells by FLIPR assay", "method_in_brief": "as §1"}, "[4]": {"molecular_target": "T1, Mas-related G-protein coupled receptor member X1", "assay": "Antagonist activity at human MrgX1 transfected in HEK293 cells at 200 uM by FLIPR assay"}},
  "note": "The source made the active and inactive calls. The rule behind the calls is not given here. Square brackets hold non-standard residues; d marks the D form. Peptide text beside a SMILES is read from it. dPhe(4-guanidino) = N=C(N)Nc1ccc(C[C@@H](N)C(=O)O)cc1; Phe(4-guanidino) = N=C(N)Nc1ccc(C[C@H](N)C(=O)O)cc1",
  "data": [
    {"smiles": "N=C(N)N1CCC(C(N)C(=O)N[C@@H](Cc2ccccc2)C(N)=O)CC1", "note": "(some centres undefined)", "values": [
      {"measurement": "EC50", "setting": "[1]", "value": "> 100", "unit": "µM"},
      {"measurement": "EC50", "setting": "[2]", "value": 3.98, "unit": "µM"},
      {"measurement": "EC50", "setting": "[3]", "value": 0.794, "unit": "µM"}
    ]},
    {"smiles": "N=C(N)NC[C@@H]1CN[C@H](C(=O)N[C@@H](Cc2ccccc2)C(N)=O)C1", "values": [
      {"measurement": "EC50", "setting": "[1]", "value": "> 100", "unit": "µM"},
      {"measurement": "EC50", "setting": "[2]", "value": "> 100", "unit": "µM"},
      {"measurement": "EC50", "setting": "[3]", "value": 0.501, "unit": "µM"}
    ]},
    {"smiles": "N=C(N)Nc1ccc(C[C@H](N)C(=O)N[C@@H](Cc2ccccc2)C(N)=O)cc1", "note": "(H-[Phe(4-guanidino)]-Phe-NH2)", "values": [
      {"measurement": "EC50", "setting": "[1]", "value": "> 100", "unit": "µM"},
      {"measurement": "EC50", "setting": "[2]", "value": 50.1, "unit": "µM"},
      {"measurement": "EC50", "setting": "[3]", "value": 15.8, "unit": "µM"}
    ]},
    {"smiles": "COc1ccc(-c2ccc(C(=O)Nc3cccc(Cn4ncc(N5CCNCC5)cc4=O)c3C)cc2)cn1", "values": [
      {"measurement": "EC50", "setting": "[1]", "value": 0.0251, "unit": "µM"},
      {"measurement": "EC50", "setting": "[2]", "value": "> 2", "unit": "µM"},
      {"measurement": "EC50", "setting": "[3]", "value": "> 2", "unit": "µM"}
    ]},
    {"smiles": "N=C(N)Nc1ccc(C[C@@H](N)C(=O)N[C@@H](Cc2ccccc2)C(N)=O)cc1", "note": "(H-[dPhe(4-guanidino)]-Phe-NH2)", "values": [
      {"measurement": "EC50", "setting": "[1]", "value": "> 100", "unit": "µM"},
      {"measurement": "EC50", "setting": "[2]", "value": 0.631, "unit": "µM"},
      {"measurement": "EC50", "setting": "[3]", "value": 1.26, "unit": "µM"},
      {"measurement": "Activity", "setting": "[4]", "value": "inactive"}
    ]},
    {"smiles": "N=C(N)N[C@@H]1CN[C@H](C(=O)N[C@@H](Cc2ccccc2)C(N)=O)C1", "values": [
      {"measurement": "EC50", "setting": "[1]", "value": "> 100", "unit": "µM"},
      {"measurement": "EC50", "setting": "[2]", "value": "> 100", "unit": "µM"},
      {"measurement": "EC50", "setting": "[3]", "value": 7.94, "unit": "µM"}
    ]}
  ]
}
